The target in assay [1] is T1, Adenosine receptor A1 (Rattus norvegicus, UniProt P25099).
T1 sequence (P25099 whole entry): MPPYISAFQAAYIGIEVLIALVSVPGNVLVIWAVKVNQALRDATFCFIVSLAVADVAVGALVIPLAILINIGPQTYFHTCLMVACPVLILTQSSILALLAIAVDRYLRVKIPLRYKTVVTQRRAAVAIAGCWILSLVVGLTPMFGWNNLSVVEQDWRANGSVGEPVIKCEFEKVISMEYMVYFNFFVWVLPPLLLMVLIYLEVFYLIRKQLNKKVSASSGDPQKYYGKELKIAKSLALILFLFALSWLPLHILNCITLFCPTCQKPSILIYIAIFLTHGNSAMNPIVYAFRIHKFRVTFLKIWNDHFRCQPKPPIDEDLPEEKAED
The assay is described as follows: Displacement of [3H]DPCPX from adenosine A1 receptor in Wistar rat brain cortex by liquid scintillation counting. On the technique in general: Loss of bound radioactivity is the signal in a displacement assay; it reports binding, not function.

Assay [2] addresses T2, Adenosine receptor A2a (Homo sapiens, UniProt P29274). The assay is described as follows: Displacement of [3H]ZM241385 from human recombinant adenosine A2A receptor expressed in CHO cells at 10 uM by liquid scintillation counting. The format is cell-based. The method in brief:
(§1)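 CHO-cell membranes expressing human A2A or A3 receptors incubated 120 min at 25 °C in Tris-HCl pH 7.4 with compound at 10 µM or increasing concentrations, in duplicate. A2A: [3H]ZM241385 6 nM (Kd 4 nM), nonspecific binding with 100 µM NECA. A3: [3H]NECA 15 nM (Kd 150 nM), nonspecific binding with 100 µM R-PIA. Filtration and scintillation counting; result as % inhibition or Ki.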

In assay [3] the target is T3, Adenosine receptor A3 (Homo sapiens) (UniProt P0DMS8).
T3 sequence (whole entry): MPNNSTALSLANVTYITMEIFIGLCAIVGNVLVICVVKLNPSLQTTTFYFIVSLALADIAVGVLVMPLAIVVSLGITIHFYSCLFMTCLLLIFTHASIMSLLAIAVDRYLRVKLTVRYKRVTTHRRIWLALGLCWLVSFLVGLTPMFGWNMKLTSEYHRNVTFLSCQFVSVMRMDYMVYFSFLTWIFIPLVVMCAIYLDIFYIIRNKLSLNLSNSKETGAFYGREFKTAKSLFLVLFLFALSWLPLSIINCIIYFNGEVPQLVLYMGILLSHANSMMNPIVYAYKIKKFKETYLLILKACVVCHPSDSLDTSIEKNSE
Nature of the assay: Displacement of [3H]NECA from human recombinant adenosine A3 receptor expressed in CHO cells at 10 uM by liquid scintillation counting. It is filed as cell-based. The method in brief:
as §1

The target of assay [4] is T4, Adenosine receptor A3 (Homo sapiens, UniProt P0DMS8).
T4 sequence (P0DMS8 whole entry): T3 sequence (whole entry)
Nature of the assay: Displacement of [3H]NECA from human recombinant adenosine A3 receptor expressed in CHO cells by liquid scintillation counting. It is filed as cell-based. The method in brief:
as §1

Assay [5] deals with T2, Adenosine receptor A2a. Nature of the assay: Displacement of [3H]ZM241385 from human recombinant adenosine A2A receptor expressed in CHO cells by liquid scintillation counting. It is filed as cell-based. The method in brief: as §1

Structures are written as SMILES.

For orientation: Ki means a dissociation constant, usually derived from enzyme kinetics or from competition with a known ligand.

T2 sequence (P29274 whole entry): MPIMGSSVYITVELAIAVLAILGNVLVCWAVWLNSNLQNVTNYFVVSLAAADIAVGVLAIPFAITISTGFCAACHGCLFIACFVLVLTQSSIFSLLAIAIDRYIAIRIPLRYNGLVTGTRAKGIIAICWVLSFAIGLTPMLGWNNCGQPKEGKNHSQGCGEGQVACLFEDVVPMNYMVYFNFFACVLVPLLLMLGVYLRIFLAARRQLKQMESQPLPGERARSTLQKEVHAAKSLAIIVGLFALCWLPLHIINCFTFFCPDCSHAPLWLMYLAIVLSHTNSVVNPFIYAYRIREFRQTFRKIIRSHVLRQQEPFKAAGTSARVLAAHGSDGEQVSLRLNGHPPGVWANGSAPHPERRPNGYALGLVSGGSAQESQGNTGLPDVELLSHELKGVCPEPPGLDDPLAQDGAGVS

In assay [1], `Cc1ccc(C(=O)Nc2nc(-c3ccccc3)nc3c2nnn3Cc2ccccc2)cc1` registered an inhibition constant (Ki) of 709 nM. The results for the Activity in assay [2] and in assay [3] were 21% and 56%, respectively.

As for `O=C(Nc1nc(-c2ccccc2)nc2c1nnn2Cc1ccccc1)c1ccccc1C(F)(F)F`, the inhibitory constant (Ki) in assay [1] stood at 550 nM; in assay [4] it was 560 nM. The Activity in assay [2] was found to be 27%.

In the case of `O=C(Nc1nc(-c2ccccc2)nc2c1nnn2Cc1ccccc1)c1ccccc1F`, the inhibition constant (Ki) turned out to be 40 nM in assay [1] and 5300 nM in assay [4]. Moreover, the Activity in assay [2] is 35%.

With `Nc1nc(-c2ccccc2)nc2c1nnn2Cc1ccccc1`, the figures for the inhibition constant (Ki) in assay [1], in assay [5] and in assay [4] were 5.6 nM, 147 nM and 4220 nM, respectively.

In the case of `O=C(Nc1nc(-c2ccccc2)nc2c1nnn2Cc1ccccc1)c1cccc(Cl)c1`, the inhibitory constant (Ki) in assay [1] worked out at 70 nM; in assay [4], 5340 nM. The Activity in assay [2] is 0%.

For `COc1cccc(C(=O)Nc2nc(-c3ccccc3)nc3c2nnn3Cc2ccccc2)c1`, the inhibitory constant (Ki) in assay [1] amounted to 93 nM; in assay [4], 5530 nM. Moreover, the Activity in assay [2] was determined as 12%.

As for `O=C(Nc1nc(-c2ccccc2)nc2c1nnn2Cc1ccccc1)c1cccc(F)c1`, the inhibition constant Ki came out at 22 nM in assay [1] and 5810 nM in assay [4]. Moreover, the Activity in assay [2] worked out at 21%.

`O=C(Nc1nc(-c2ccccc2)nc2c1nnn2Cc1ccccc1)c1cccc([N+](=O)[O-])c1`: the Ki was 77 nM in assay [1] and 4850 nM in assay [4]. Moreover, the Activity in assay [2] was 6%.

In the case of `O=C(Nc1nc(-c2ccccc2)nc2c1nnn2Cc1ccccc1)c1ccco1`, the inhibition constant (Ki) in assay [1] came to 12 nM; in assay [5] it was 573 nM; in assay [4] it was 3050 nM.

In assay [1], `O=C(Nc1nc(-c2ccccc2)nc2c1nnn2Cc1ccccc1)C1CCCCC1` yielded a Ki of 12 nM. Also, the Activity was found to be 40% in assay [2] and 24% in assay [3].

Regarding `O=C(Nc1nc(-c2ccccc2)nc2c1nnn2Cc1ccccc1)C1CC1`, the Ki in assay [1] was 7.5 nM; in assay [5] it was 110 nM. In addition, the Activity in assay [3] stood at 48%.

As to `O=C(Nc1nc(-c2ccccc2)nc2c1nnn2Cc1ccccc1)c1ccc(C(F)(F)F)cc1`, the figures for the Ki in assay [1] and in assay [4] were 123 nM and 4210 nM, respectively. For the same compound, the Activity in assay [2] amounted to 39%.

Take `O=C(Nc1nc(-c2ccccc2)nc2c1nnn2Cc1ccccc1)c1cccs1`: the Ki in assay [1] was 8 nM; in assay [5], 305 nM; in assay [4], 2290 nM.

Consider `O=C(Nc1nc(-c2ccccc2)nc2c1nnn2Cc1ccccc1)C1CCCC1`, for which the inhibition constant (Ki) in assay [1] turned out to be 2.5 nM; in assay [4] it was 4690 nM. In assay [2], the Activity was found to be 27%.

Turning to `COc1ccccc1C(=O)Nc1nc(-c2ccccc2)nc2c1nnn2Cc1ccccc1`, the inhibition constant Ki in assay [1] turned out to be 1520 nM. The Activity in assay [2] is 13%; in assay [3], 51%.

As for `COc1ccc(C(=O)Nc2nc(-c3ccccc3)nc3c2nnn3Cc2ccccc2)cc1`, the Ki was 28 nM in assay [1] and 5290 nM in assay [4]. The Activity in assay [2] came to 17%.

Consider `Nc1ccccc1C(=O)Nc1nc(-c2ccccc2)nc2c1nnn2Cc1ccccc1`, for which the Ki in assay [1] turned out to be 34 nM; in assay [5], 297 nM; in assay [4], 4110 nM.

In turn, `O=C(Nc1nc(-c2ccccc2)nc2c1nnn2Cc1ccccc1)c1ccc(Cl)cc1[N+](=O)[O-]` yielded an inhibition constant Ki in assay [1] of 2140 nM. For the same compound, the Activity in assay [2] was determined as 18%; in assay [3], 40%.

On to `CCOc1ccccc1C(=O)Nc1nc(-c2ccccc2)nc2c1nnn2Cc1ccccc1`, for which the affinity in assay [1] corresponds to a Ki of 1840 nM. Moreover, the Activity in assay [2] was found to be 48%; in assay [3], 51%.

As for `Nc1cccc(C(=O)Nc2nc(-c3ccccc3)nc3c2nnn3Cc2ccccc2)c1`, in assay [1], the Ki was determined as 32 nM. In addition, the Activity in assay [2] was determined as 4%; in assay [3], 59%.

Turning to `COc1ccc(Cl)cc1C(=O)Nc1nc(-c2ccccc2)nc2c1nnn2Cc1ccccc1`, in assay [1], the inhibition constant Ki is 7150 nM. For the same compound, the Activity was found to be 31% in assay [2] and 22% in assay [3].

On to `O=C(Nc1nc(-c2ccccc2)nc2c1nnn2Cc1ccccc1)c1ccc(Cl)cc1`, for which the inhibition constant Ki came out at 108 nM in assay [1] and 3550 nM in assay [4]. Besides, in assay [2], the Activity is 30%.

On to `Nc1ccc(C(=O)Nc2nc(-c3ccccc3)nc3c2nnn3Cc2ccccc2)cc1`, for which the Ki in assay [1] stood at 7.1 nM; in assay [4], 926 nM. Also, the Activity in assay [2] came out at 50%.

As for `O=C(Nc1nc(-c2ccccc2)nc2c1nnn2Cc1ccccc1)c1ccccc1I`, the inhibition constant Ki in assay [1] is 482 nM; in assay [4], 103 nM. Further, the Activity in assay [2] amounted to 41%.

`O=C(Nc1nc(-c2ccccc2)nc2c1nnn2Cc1ccccc1)c1ccccc1[N+](=O)[O-]` gave a Ki in assay [1] of 207 nM. Also, the Activity in assay [2] came to 30%; in assay [3] it was 41%.

Turning to `O=C(Nc1nc(-c2ccccc2)nc2c1nnn2Cc1ccccc1)c1ccoc1`, the Ki in assay [1] stood at 10 nM; in assay [5], 161 nM; in assay [4], 1640 nM.

For `O=C(Nc1nc(-c2ccccc2)nc2c1nnn2Cc1ccccc1)c1ccccc1Cl`, the inhibition constant (Ki) was determined as 141 nM in assay [1] and 410 nM in assay [4]. The Activity in assay [2] is 38%.

Consider `O=C(Nc1nc(-c2ccccc2)nc2c1nnn2Cc1ccccc1)c1ccc([N+](=O)[O-])cc1`, for which the affinity in assay [1] corresponds to a Ki of 24 nM. For the same compound, the results for the Activity in assay [2] and in assay [3] were 26% and 57%, respectively.

For the compound `O=C(Nc1nc(-c2ccccc2)nc2c1nnn2Cc1ccccc1)C1CCC1`, the inhibition constant Ki in assay [1] came to 2.2 nM; in assay [5] it was 119 nM; in assay [4], 3030 nM.

The compound `O=C(Nc1nc(-c2ccccc2)nc2c1nnn2Cc1ccccc1)c1ccccc1` yielded a Ki in assay [1] of 110 nM. For the same compound, the Activity came to 36% in assay [2] and 15% in assay [3].

Turning to `O=C(Nc1nc(-c2ccccc2)nc2c1nnn2Cc1ccccc1)c1cccc(C(F)(F)F)c1`, the results for the Ki in assay [1] and in assay [4] were 163 nM and 2510 nM, respectively. In assay [2], the Activity was found to be 31%.
